{"source": "ChEMBL document CHEMBL1687848", "about": "“In vitro effect of qnrA1, qnrB1, and qnrS1 genes on fluoroquinolone activity against isogenic Escherichia coli isolates with mutations in gyrA and parC” (2011)", "type_in_all_cases": "functional", "key": {"Escherichia coli [1]": {"system": "Escherichia coli", "test": "Antibacterial activity against qnrS gene expressing Escherichia coli ATCC 25922 harboring ParC S80R mutant and pBK-QnrS1 by broth microdilution method"}, "Escherichia coli [2]": {"system": "Escherichia coli", "test": "Antibacterial activity against Escherichia coli ATCC 25922 harboring ParC S80R mutant by broth microdilution method"}, "Escherichia coli [3]": {"system": "Escherichia coli", "test": "Antibacterial activity against qnrS gene expressing Escherichia coli ATCC 25922 harboring GyrA S83L mutant and pBK-QnrS1 by broth microdilution method"}, "Escherichia coli [4]": {"system": "Escherichia coli", "test": "Antibacterial activity against qnrB gene expressing Escherichia coli ATCC 25922 harboring GyrA S83L mutant and pBK-QnrB1 by broth microdilution method"}, "Escherichia coli [5]": {"system": "Escherichia coli", "test": "Antibacterial activity against qnrA gene expressing Escherichia coli ATCC 25922 harboring GyrA S83L mutant and pBK-QnrA1 by broth microdilution method"}, "Escherichia coli [6]": {"system": "Escherichia coli", "test": "Antibacterial activity against qnrB gene expressing Escherichia coli ATCC 25922 harboring ParC S80R mutant and pBK-QnrB1 by broth microdilution method"}, "Escherichia coli [7]": {"system": "Escherichia coli", "test": "Antibacterial activity against qnrA gene expressing Escherichia coli ATCC 25922 harboring ParC S80R mutant and pBK-QnrA1 by broth microdilution method"}, "Escherichia coli [8]": {"system": "Escherichia coli", "test": "Antibacterial activity against Escherichia coli ATCC 25922 expressing qnrA gene and pBK-QnrA1 by broth microdilution method"}, "Escherichia coli [9]": {"system": "Escherichia coli", "test": "Antibacterial activity against Escherichia coli ATCC 25922 expressing qnrB gene and pBK-QnrB1 by broth microdilution method"}, "Escherichia coli [10]": {"system": "Escherichia coli", "test": "Antibacterial activity against Escherichia coli ATCC 25922 harboring GyrA S83L mutant by broth microdilution method"}, "Escherichia coli [11]": {"system": "Escherichia coli", "test": "Antibacterial activity against qnrA gene expressing Escherichia coli ATCC 25922 harboring ParC S80R mutant, ParC S80R mutant and pBK-QnrA1 by broth microdilution method"}, "Escherichia coli [12]": {"system": "Escherichia coli", "test": "Antibacterial activity against qnrB gene expressing Escherichia coli ATCC 25922 harboring ParC S80R mutant, ParC S80R mutant and pBK-QnrB1 by broth microdilution method"}, "Escherichia coli [13]": {"system": "Escherichia coli", "test": "Antibacterial activity against qnrS gene expressing Escherichia coli ATCC 25922 harboring ParC S80R mutant, ParC S80R mutant and pBK-QnrS1 by broth microdilution method"}, "Escherichia coli [14]": {"system": "Escherichia coli", "test": "Antibacterial activity against Escherichia coli ATCC 25922 expressing qnrA gene and pBK-QnrA1 assessed as mutant prevention concentration"}, "Escherichia coli [15]": {"system": "Escherichia coli", "test": "Antibacterial activity against Escherichia coli ATCC 25922 expressing qnrB gene and pBK-QnrB1 assessed as mutant prevention concentration"}, "Escherichia coli [16]": {"system": "Escherichia coli", "test": "Antibacterial activity against Escherichia coli ATCC 25922 expressing qnrS gene and pBK-QnrS1 assessed as mutant prevention concentration"}, "Escherichia coli [17]": {"system": "Escherichia coli", "test": "Antibacterial activity against Escherichia coli ATCC 25922 harboring GyrA S83L mutant assessed as mutant prevention concentration"}, "Escherichia coli [18]": {"system": "Escherichia coli", "test": "Antibacterial activity against qnrA gene expressing Escherichia coli ATCC 25922 harboring GyrA S83L mutant and pBK-QnrA1 assessed as mutant prevention concentration"}, "Escherichia coli [19]": {"system": "Escherichia coli", "test": "Antibacterial activity against qnrB gene expressing Escherichia coli ATCC 25922 harboring GyrA S83L mutant and pBK-QnrB1 assessed as mutant prevention concentration"}, "Escherichia coli [20]": {"system": "Escherichia coli", "test": "Antibacterial activity against qnrS gene expressing Escherichia coli ATCC 25922 harboring GyrA S83L mutant and pBK-QnrS1 assessed as mutant prevention concentration"}, "Escherichia coli [21]": {"system": "Escherichia coli", "test": "Ratio of mutant prevention concentration to MIC for Escherichia coli ATCC 25922", "how_it_was_run": "(§1)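 MIC: broth microdilution per CLSI, in duplicate. The ratio is MPC over MIC. Strains are E. coli ATCC 25922 or its GyrA Ser83Leu gene-replacement mutant, with qnr genes on pBK-CMV introduced by electroporation.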"}, "Escherichia coli [22]": {"system": "Escherichia coli", "test": "Ratio of mutant prevention concentration to MIC for Escherichia coli ATCC 25922 expressing qnrB gene and pBK-QnrB1", "how_it_was_run": "as §1"}, "Escherichia coli [23]": {"system": "Escherichia coli", "test": "Ratio of mutant prevention concentration to MIC for qnrB gene expressing Escherichia coli ATCC 25922 harboring GyrA S83L mutant and pBK-QnrB1", "how_it_was_run": "as §1"}, "Escherichia coli [24]": {"system": "Escherichia coli", "test": "Antibacterial activity against Escherichia coli ATCC 25922 assessed as earliest time required to resistant colonies visible one step below mutant prevention concentration"}, "Escherichia coli [25]": {"system": "Escherichia coli", "test": "Antibacterial activity against Escherichia coli ATCC 25922 expressing qnrA gene and pBK-QnrA1 assessed as earliest time required to resistant colonies visible one step below mutant prevention concentration"}, "Escherichia coli [26]": {"system": "Escherichia coli", "test": "Antibacterial activity against Escherichia coli ATCC 25922 expressing qnrB gene and pBK-QnrB1 assessed as earliest time required to resistant colonies visible one step below mutant prevention concentration"}, "Escherichia coli [27]": {"system": "Escherichia coli", "test": "Antibacterial activity against Escherichia coli ATCC 25922 harboring GyrA S83L mutant assessed as earliest time required to resistant colonies visible one step below mutant prevention concentration"}, "Escherichia coli [28]": {"system": "Escherichia coli", "test": "Antibacterial activity against qnrA gene expressing Escherichia coli ATCC 25922 harboring GyrA S83L mutant and pBK-QnrA1 assessed as earliest time required to resistant colonies visible one step below mutant prevention concentration"}, "Escherichia coli [29]": {"system": "Escherichia coli", "test": "Antibacterial activity against qnrB gene expressing Escherichia coli ATCC 25922 harboring GyrA S83L mutant and pBK-QnrB1 assessed as earliest time required to resistant colonies visible one step below mutant prevention concentration"}, "Escherichia coli [30]": {"system": "Escherichia coli", "test": "Antibacterial activity against qnrS gene expressing Escherichia coli ATCC 25922 harboring GyrA S83L mutant and pBK-QnrS1 assessed as earliest time required to resistant colonies visible one step below mutant prevention concentration"}, "Escherichia coli [31]": {"system": "Escherichia coli", "test": "Antibacterial activity against Escherichia coli ATCC 25922 assessed as resistant colonies recovered one step below mutant prevention concentration", "how_it_was_run": "(§2)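 Resistant colonies recovered from Mueller-Hinton plates one concentration step below the MPC for each fluoroquinolone were retested for MIC. Mutants taken from plated concentrations closest to the MPC had the QRDRs of gyrA and parC analysed.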"}, "Escherichia coli [32]": {"system": "Escherichia coli", "test": "Antibacterial activity against Escherichia coli ATCC 25922 expressing qnrA gene and pBK-QnrA1 assessed as resistant colonies recovered one step below mutant prevention concentration", "how_it_was_run": "as §2"}, "Escherichia coli [33]": {"system": "Escherichia coli", "test": "Antibacterial activity against Escherichia coli ATCC 25922 expressing qnrS gene and pBK-QnrS1 assessed as resistant colonies recovered one step below mutant prevention concentration", "how_it_was_run": "as §2"}, "Escherichia coli [34]": {"system": "Escherichia coli", "test": "Antibacterial activity against qnrA gene expressing Escherichia coli ATCC 25922 harboring GyrA S83L mutant and pBK-QnrA1 assessed as resistant colonies recovered one step below mutant prevention concentration", "how_it_was_run": "as §2"}, "Escherichia coli [35]": {"system": "Escherichia coli", "test": "Antibacterial activity against qnrS gene expressing Escherichia coli ATCC 25922 harboring GyrA S83L mutant and pBK-QnrS1 assessed as resistant colonies recovered one step below mutant prevention concentration", "how_it_was_run": "as §2"}}, "data": [{"smiles": "CCn1cc(C(=O)O)c(=O)c2cc(F)c(N3CCNCC3)cc21", "note": "[NORFLOXACIN]", "values": [{"measurement": "MBC", "setting": "Escherichia coli [1]", "result": 0.5, "unit": "µg/mL"}, {"measurement": "MIC", "setting": "Escherichia coli [1]", "result": 0.5, "unit": "µg/mL"}, {"measurement": "MBC", "setting": "Escherichia coli [2]", "result": 0.03, "unit": "µg/mL"}, {"measurement": "MIC", "setting": "Escherichia coli [2]", "result": 0.03, "unit": "µg/mL"}, {"measurement": "MBC", "setting": "Escherichia coli [3]", "result": 4, "unit": "µg/mL"}, {"measurement": "MIC", "setting": "Escherichia coli [3]", "result": 2, "unit": "µg/mL"}, {"measurement": "MBC", "setting": "Escherichia coli [4]", "result": 1, "unit": "µg/mL"}, {"measurement": "MIC", "setting": "Escherichia coli [4]", "result": 1, "unit": "µg/mL"}, {"measurement": "MBC", "setting": "Escherichia coli [5]", "result": 2, "unit": "µg/mL"}, {"measurement": "MIC", "setting": "Escherichia coli [5]", "result": 2, "unit": "µg/mL"}, {"measurement": "MBC", "setting": "Escherichia coli [6]", "result": 0.5, "unit": "µg/mL"}, {"measurement": "MIC", "setting": "Escherichia coli [6]", "result": 0.5, "unit": "µg/mL"}, {"measurement": "MBC", "setting": "Escherichia coli [7]", "result": 2, "unit": "µg/mL"}, {"measurement": "MIC", "setting": "Escherichia coli [7]", "result": 0.5, "unit": "µg/mL"}, {"measurement": "MBC", "setting": "Escherichia coli [8]", "result": 1, "unit": "µg/mL"}, {"measurement": "MIC", "setting": "Escherichia coli [8]", "result": 0.5, "unit": "µg/mL"}, {"measurement": "MBC", "setting": "Escherichia coli [9]", "result": 0.5, "unit": "µg/mL"}, {"measurement": "MIC", "setting": "Escherichia coli [9]", "result": 0.25, "unit": "µg/mL"}, {"measurement": "MBC", "setting": "Escherichia coli [10]", "result": 0.5, "unit": "µg/mL"}, {"measurement": "MIC", "setting": "Escherichia coli [10]", "result": 0.125, "unit": "µg/mL"}, {"measurement": "MBC", "setting": "Escherichia coli [11]", "result": 64, "unit": "µg/mL"}, {"measurement": "MIC", "setting": "Escherichia coli [11]", "result": 8, "unit": "µg/mL"}, {"measurement": "MBC", "setting": "Escherichia coli [12]", "result": 4, "unit": "µg/mL"}, {"measurement": "MIC", "setting": "Escherichia coli [12]", "result": 4, "unit": "µg/mL"}, {"measurement": "MBC", "setting": "Escherichia coli [13]", "result": 16, "unit": "µg/mL"}, {"measurement": "MIC", "setting": "Escherichia coli [13]", "result": 8, "unit": "µg/mL"}, {"measurement": "Activity", "setting": "Escherichia coli [14]", "result": 8, "unit": "µg/mL"}, {"measurement": "Activity", "setting": "Escherichia coli [15]", "result": 8, "unit": "µg/mL"}, {"measurement": "Activity", "setting": "Escherichia coli [16]", "result": 8, "unit": "µg/mL"}, {"measurement": "Activity", "setting": "Escherichia coli [17]", "result": 8, "unit": "µg/mL"}, {"measurement": "Activity", "setting": "Escherichia coli [18]", "result": 16, "unit": "µg/mL"}, {"measurement": "Activity", "setting": "Escherichia coli [19]", "result": 16, "unit": "µg/mL"}, {"measurement": "Activity", "setting": "Escherichia coli [20]", "result": 32, "unit": "µg/mL"}, {"measurement": "Ratio", "setting": "Escherichia coli [21]", "result": 266.7}, {"measurement": "Ratio", "setting": "Escherichia coli [22]", "result": 32}, {"measurement": "Ratio", "setting": "Escherichia coli [23]", "result": 16}, {"measurement": "Time", "setting": "Escherichia coli [24]", "result": 48, "unit": "h"}, {"measurement": "Time", "setting": "Escherichia coli [25]", "result": 24, "unit": "h"}, {"measurement": "Time", "setting": "Escherichia coli [26]", "result": 48, "unit": "h"}, {"measurement": "Time", "setting": "Escherichia coli [27]", "result": 24, "unit": "h"}, {"measurement": "Time", "setting": "Escherichia coli [28]", "result": 24, "unit": "h"}, {"measurement": "Time", "setting": "Escherichia coli [29]", "result": 24, "unit": "h"}, {"measurement": "Time", "setting": "Escherichia coli [30]", "result": 24, "unit": "h"}, {"measurement": "MIC", "setting": "Escherichia coli [31]", "result": 0.25, "unit": "µg/mL"}, {"measurement": "MIC", "setting": "Escherichia coli [32]", "result": 1, "unit": "µg/mL"}, {"measurement": "MIC", "setting": "Escherichia coli [33]", "result": 1, "unit": "µg/mL"}, {"measurement": "MIC", "setting": "Escherichia coli [34]", "result": 8, "unit": "µg/mL"}, {"measurement": "MIC", "setting": "Escherichia coli [35]", "result": 2, "unit": "µg/mL"}]}]}
